Results on 18 molecules are retold here after ChEMBL document CHEMBL1687867, “Thiazolidione derivatives as novel antibiofilm agents: design, synthesis, biological evaluation, and structure-activity relationships” (2011).

Usually MIC stands for the lowest concentration found to suppress growth. A low value points to inhibition by little substance.

Test [1] has as its system Staphylococcus epidermidis. Nature of the test: Antibacterial activity against Staphylococcus epidermidis ATCC 35984 assessed as inhibition of biofilm production after 6 hrs. The format is functional, RP62A. As to conditions: in the assay text read “after 18 hrs” for “after 6 hrs”. A digest of the protocol: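 Young S. epidermidis biofilm grown 6 h at 37 °C in TSB with glucose in microtiter wells, washed four times with PBS, then exposed to fresh TSB carrying serially diluted compounds for 18 h at 37 °C. After PBS washes, methanol fixation 15 min, air drying and crystal violet staining. Washed dried biofilm served as blank (subtracted), TSB-only biofilm as positive control; triplicate wells, three repeats.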

The test system of test [2] is Staphylococcus epidermidis. Nature of the test: Antibacterial activity against Staphylococcus epidermidis ATCC 35984 by broth microdilution method. Format: functional. As to conditions: RP62A. A digest of the protocol:
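MIC determined by CLSI broth microdilution […].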
A general note: Broth dilution looks for growth in wells or tubes with falling amounts of substance.

Test [3] has as its system Staphylococcus epidermidis. Nature of the test: Antibacterial activity against Staphylococcus epidermidis ATCC 35984 assessed as inhibition of biofilm production after 18 hrs.

≈ marks a conversion by molar mass, not a printed value. A value given as a limit tells only on which side of the number the result lay.

In the case of `Cc1ccc(/N=C2/S/C(=C\c3ccc(-c4cccc(C(=O)O)c4)o3)C(=O)N2c2ccc(C)cc2)cc1`, in test [1], the Biofilm inhibitory concentration came out at 12.5 µM. In test [2], this molecule showed a minimum inhibitory concentration (MIC) of 6.25 µM (≈ 3.09 µg/mL).

Turning to `CCOC(=O)C1=C(c2ccccc2)N=c2s/c(=C\c3ccc(OCC(=O)O)cc3)c(=O)n2C1c1ccc(OC)cc1` (stereo not given), in test [1], the Biofilm inhibitory concentration turned out to be 50 µM. Also, the MIC in test [2] came out at 25 µM (≈ 14.3 µg/mL).

On to `CCOC(=O)C1=C(c2ccccc2)N=c2s/c(=C\c3ccc(-c4cccc(C(=O)O)c4)o3)c(=O)n2C1c1ccccc1` (stereo not given), for which the Biofilm inhibitory concentration in test [1] is greater than 200 µM. Further, the MIC in test [2] was greater than 200 µM.

For `CCOC(=O)C1=C(c2ccccc2)N=c2s/c(=C\c3ccc(-c4cccc(C(=O)O)c4)o3)c(=O)n2C1c1ccc(OC)cc1` (stereo not given), the Biofilm inhibitory concentration in test [1] amounted to 25 µM. In addition, in test [2], the MIC was 6.25 µM (≈ 3.79 µg/mL).

In the case of `CCOC(=O)C1=C(c2ccccc2)N=c2s/c(=C\c3ccc(-c4cccc(C(=O)OC)c4)o3)c(=O)n2C1c1ccccc1` (stereo not given), the Biofilm inhibitory concentration in test [1] is greater than 200 µM. In test [2], this molecule came in with an MIC greater than 200 µM.

As for `CCOC(=O)C1=C(c2ccccc2)N=c2s/c(=C\c3ccc(-c4cccc(C(=O)OC)c4)o3)c(=O)n2C1c1ccc(OC)cc1` (stereo not given), the Biofilm inhibitory concentration in test [1] is greater than 200 µM. The molecule also gave an MIC in test [2] greater than 200 µM.

For `CCOC(=O)C1=C(c2ccccc2)N=c2s/c(=C\c3cccc(O)c3)c(=O)n2C1c1ccc(OC)cc1` (stereo not given), the Biofilm inhibitory concentration in test [1] was greater than 200 µM. For the same molecule, the minimum inhibitory concentration (MIC) in test [2] is greater than 200 µM.

As for `CCOC(=O)C1=C(c2ccccc2)N=c2s/c(=C\c3ccc(N(C)C)cc3)c(=O)n2C1c1ccc(OC)cc1` (stereo not given), the Biofilm inhibitory concentration in test [1] is greater than 200 µM. Besides, in test [2], the MIC is greater than 200 µM.

Regarding `CCOC(=O)C1=C(c2ccccc2)N=c2s/c(=C\c3cccc([N+](=O)[O-])c3)c(=O)n2C1c1ccc(OC)cc1` (stereo not given), the Biofilm inhibitory concentration in test [1] was greater than 200 µM. This molecule came in with a minimum inhibitory concentration (MIC) in test [2] greater than 200 µM.

As to `CCOC(=O)C1=C(c2ccccc2)N=c2s/c(=C\c3ccc(O)c(OC)c3)c(=O)n2C1c1ccc(OC)cc1` (stereo not given), the Biofilm inhibitory concentration in test [1] is greater than 200 µM. In test [2], this molecule registered a minimal inhibitory concentration (MIC) greater than 200 µM.

With `CCOC(=O)C1=C(c2ccccc2)N=c2s/c(=C\c3ccc(O)cc3)c(=O)n2C1c1ccc(OC)cc1` (stereo not given), in test [1], the Biofilm inhibitory concentration was greater than 200 µM. In addition, the MIC in test [2] is greater than 200 µM.

As for `CCOC(=O)C1=C(c2ccccc2)N=c2s/c(=C\c3ccc(OCC(=O)O)cc3)c(=O)n2C1c1ccc2c(c1)OCO2` (stereo not given), the Biofilm inhibitory concentration in test [1] came out at 50 µM. In test [2], this molecule had a minimum inhibitory concentration (MIC) of 25 µM (≈ 14.6 µg/mL).

For `COc1ccc(C/N=C2/S/C(=C\c3ccc(OCC(=O)O)cc3)C(=O)N2Cc2ccc(OC)cc2)cc1`, the Biofilm inhibitory concentration in test [1] came to 25 µM. Also, the MIC in test [2] is 12.5 µM (≈ 6.48 µg/mL).

On to `COc1ccc(C/N=C2/S/C(=C\c3ccc(-c4cccc(C(=O)O)c4)o3)C(=O)N2Cc2ccc(OC)cc2)cc1`, for which the minimum inhibitory concentration (MIC) in test [2] worked out at 50 µM (≈ 27.7 µg/mL).

As for `COc1ccc(/N=C2/S/C(=C\c3ccc(-c4cccc(C(=O)O)c4)o3)C(=O)N2c2ccc(OC)cc2)cc1`, the MIC in test [2] is 6.25 µM (≈ 3.29 µg/mL). In test [3], the INH came out at 6.25 µM.

As for `Cc1ccccc1/N=C1/S/C(=C\c2ccc(-c3cccc(C(=O)O)c3)o2)C(=O)N1c1ccccc1C`, the Biofilm inhibitory concentration in test [1] came to 25 µM. In test [2], the MIC was 12.5 µM (≈ 6.18 µg/mL).

Regarding `Cc1ccccc1/N=C1/S/C(=C\c2ccc(-c3ccc(C(=O)O)cc3)o2)C(=O)N1c1ccccc1C`, the MIC in test [2] is 3.12 µM (≈ 1.55 µg/mL). The INH in test [3] was determined as 6.25 µM.

On to `CCOC(=O)C1=C(c2ccccc2)N=c2s/c(=C\c3ccc(-c4cccc(C(=O)O)c4)o3)c(=O)n2C1c1ccc2c(c1)OCO2` (stereo not given), for which the Biofilm inhibitory concentration in test [1] came to 25 µM. This molecule had a minimum inhibitory concentration (MIC) in test [2] of 6.25 µM (≈ 3.88 µg/mL).
